Bioassay records as filed in PubChem BioAssay.
OXTR potentiate: potentiates the human oxytocin receptor response; P30559; CHO-OTR cells, Fluo-8 calcium fluorescence, potentiator mode; 0% = oxytocin EC15, 100% = EC100; hit rate 0.061% among 320,000; activation, % at 3 µM;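 active means activation above that plate's cutoff, the mean activation of tested compounds plus 3 SD, cut at about 6.6% in these data, passing the limit was not always enough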
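assay system = CHO-OTR cells, human receptor | schedule = compound 6 min at room temperature before oxytocin, 100 s read | detection = Fluo-8 intracellular calcium fluorescence, ex 470-495, em 515-575 nm | evaluation = normalized max/min fluorescence ratio, % activation | control set = EC15 oxytocin alone as 0%, 75 nM oxytocin (EC100) as 100%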
OXTR agonist: human OXTR agonism. P30559. CHO-OTR cells, Fluo-8 calcium fluorescence; normalized: DMSO 0%, oxytocin 100%. activation, % at 3 µM. hit rate 0.32% among 320,000. AID 2435;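 active means activation above the mean of all tested compounds plus 3 SD, cutoff set per screening run, cut at about 20% in these data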;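 further: peak over basal fluorescence ratio from a 100 s FLIPR kinetic read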
CHO parental Ca: counter-screen for OX1R antagonists: effect in parental CHO cells; parental CHO-K1, ATP-induced calcium, Fluo-8 fluorescence; inhibition, % at 5.6 µM; hit rate 0.63% among 330,000; AID 463079;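 active means inhibition above that plate's mean sample inhibition plus 3 SD, cut at about 26% in these data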
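Assay system: parental CHO cells; Read-out basis: percent inhibition of ATP-evoked calcium rise, normalized to controls; Benchmarks: ATP and no-ATP DMSO wells; Compound dosing: single nominal dose of 5.6 µM per compound; Signal: Fluo-8 calcium dye fluorescence; Also added: ATP as calcium-mobilizing challenge; Repeats: singlicate.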
V1R ag counter: activates human V1a receptor in oxytocin agonist counter-screen | P37288 | CHO-V1R cells, Fluo-8 calcium fluorescence, agonist mode; 0% DMSO, 100% 3 nM vasopressin | activation, % at 3 µM | hit rate 0.25% among 320,000 | AID 2797;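 active means activation above the mean activation of all tested compounds plus 3 SD, per screening run, cut at about 20% in these data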;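 further: signal is peak over basal fluorescence ratio across a 100 second FLIPR read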
Target sequence (P37288 whole entry, looked up): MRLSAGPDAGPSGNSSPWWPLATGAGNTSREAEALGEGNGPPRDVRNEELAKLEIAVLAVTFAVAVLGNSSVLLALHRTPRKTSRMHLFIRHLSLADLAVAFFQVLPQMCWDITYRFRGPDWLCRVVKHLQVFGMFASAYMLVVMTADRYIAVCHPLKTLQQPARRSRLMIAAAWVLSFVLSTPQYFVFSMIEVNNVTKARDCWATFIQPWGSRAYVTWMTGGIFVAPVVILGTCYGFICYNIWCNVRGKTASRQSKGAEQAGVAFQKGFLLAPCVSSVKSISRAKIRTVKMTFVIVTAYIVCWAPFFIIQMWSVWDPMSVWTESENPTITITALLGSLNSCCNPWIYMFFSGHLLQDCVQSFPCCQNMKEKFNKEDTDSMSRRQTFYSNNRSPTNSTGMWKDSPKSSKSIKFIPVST
OX1R antag-1: antagonists of human orexin 1 receptor (OX1R) | OX1R-expressing cells, FRET antagonist read-out | inhibition, % at 6.6 µM | hit rate 1.8% among 330,000; in the data active means inhibition mostly above about 38%, no sharp cut-off; inactive means mostly below about 40%
OX1R antag-2: human HCRTR1 antagonism | O43613 | CHO/OX1R cells, Fluo-8 calcium fluorescence, orexin A | inhibition, % at 5 µM | hit rate 0.43% among 330,000 | AID 434989;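 active means inhibition above its plate's threshold, mean inhibition of all tested compounds on the plate plus 3 SD, cut at about 37% in these data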
OXTR agonist cf: confirmation of human oxytocin receptor agonists; AID 434963; CHO-OTR cells, Fluo-8 calcium fluorescence, agonist; shares compounds with OXTR agonist; hit rate 20% among 390; activation, % at 3 µM;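 active means mean activation above about 20% derived from the earlier single-dose screen, limit read from the data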;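 further: peak over minimum fluorescence ratio per well during a 100 second FLIPR read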
V1R ag counter 3x: activates V1a receptor in oxytocin agonist counter-screen; shares compounds with OXTR agonist; CHO-V1R cells, Fluo-8 calcium fluorescence; activation, % at 3 µM; hit rate 10% among 390; AID 434991;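 active means mean activation over triplicate exceeds the hit threshold set in the earlier primary screen, cut at about 20% in these data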;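 further: peak over basal fluorescence ratio within a 100 second read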
Of the large screens only hits and unclear results are named; the others gave an inactive call (follow-up assays come after a bar, where shown); ! = a repeat was not active. Compounds with a hit are over-represented: about 2.7% of the library has one in this group of screens.

COc1ccc(NS(=O)(=O)c2ccc(-n3nnc4ccccc43)c([N+](=O)[O-])c2)cc1	OXTR agonist 23.5 | OXTR agonist cf inactive | V1R ag counter 3x inactive
CCOc1c(Br)cc(C(=O)N2CCCN(C)CC2)cc1OC	none
Cc1ccccc1Cn1nnc(C(=O)Nc2cccc(C)c2C)c1N	OXTR agonist 22 | OXTR agonist cf 22 | V1R ag counter 3x inactive
COc1ccccc1CNC(=O)CSc1ccc(-c2ccncc2)nn1	none
COc1cc(CNCCc2ccc(F)cc2)ccc1OCc1ccc(Cl)nc1	OXTR agonist 22.2 | OXTR agonist cf inactive | V1R ag counter 3x inactive
COc1cc(NC(=S)Nc2ncccc2C)cc(OC)c1OC	OX1R antag-1 45
O=C(Nc1nccs1)c1ccc(-c2ccc(Cl)cc2)o1	OX1R antag-1 49
COc1cc(CNCCc2c[nH]c3ccccc23)ccc1OCc1ccc(F)cc1	OXTR agonist 21.5 | OXTR agonist cf inactive | V1R ag counter 3x inactive
NS(=O)(=O)c1ccc(N=Nc2ccc(O)c3ncccc23)cc1	none
COc1ccc(CCNC(=O)c2ccc(OC)c(OC)c2)cc1OC	none
CN[C@H]1CC[C@@H](c2ccc(Cl)c(Cl)c2)c2ccccc21	OXTR agonist 21! | OXTR agonist cf inactive | V1R ag counter 3x inactive
Cc1nc2ccccc2n2c(O)c(CC(=O)O)cc12	OXTR agonist 24 | OXTR agonist cf inactive | V1R ag counter 3x inactive
O=C(CCN1CCN(Cc2ccccc2)CC1)Nc1ccc(OCc2ccccc2)cc1	OXTR agonist 22, CHO parental Ca 36 | OXTR agonist cf inactive | V1R ag counter 3x inactive
O=c1c(-c2nnc(SCc3ccc(Cl)cc3Cl)o2)cccn1Cc1ccccc1	CHO parental Ca 43.0, OX1R antag-1 51.7, OX1R antag-2 49.1
COc1ccc(CNC(=O)CN2C(=O)c3ccccc3C2=O)cc1	none
O=C(Cc1coc2ccc3ccccc3c12)NC1CCCc2ccccc21 (stereo unspecified)	OX1R antag-1 66.1
Cc1csc(=O)n1CC(=O)OCC(=O)c1ccc(Br)cc1	none
Cc1cc(C)cc(N=C2NC(=O)/C(=C/c3cccs3)S2)c1	none
Cc1nc2ccc(NS(=O)(=O)c3ccc4c(c3)OCCO4)cc2s1	OX1R antag-2 44.9
COc1c(C)cc(C(=O)C2CCCN(C(=O)c3csc(C)n3)C2)cc1C (stereo unspecified)	none
CN(C)C1=NCCN1CCC1CCCC1	none
O=C(Nc1ccncc1)c1ccc(Cl)c(S(=O)(=O)N2CCCCC2)c1	none
CC(C)=NOC(=O)c1c(C)noc1-c1snnc1C	none
O=C(Nc1nnc(C2=COCCO2)o1)c1ccc(Cl)cc1	none
COc1ccc(/C=C(/NC(=O)c2ccccc2)C(=O)N2CCCC2)cc1OC	OXTR agonist 28 | OXTR agonist cf inactive | V1R ag counter 3x inactive
COc1cccc2c1cc1c(=O)n(CC(=O)N3CCC(C)CC3)nc(C)n12	none
COc1ccc(CNC(=O)c2cccnc2Sc2ccc(Cl)cc2)cc1	OXTR agonist 21.8 | OXTR agonist cf inactive | V1R ag counter 3x inactive
CCCCCCOc1ccc(OCC(O)CN2C(=O)NC(C)(C)C2=O)cc1 (stereo unspecified)	OXTR agonist 23.7 | OXTR agonist cf inactive | V1R ag counter 3x inactive
CCOC(=O)C(Cc1ccccc1)NC(C)=O (stereo unspecified)	none
CC1C/C(=C/c2ccco2)C(=O)/C(=C/c2ccco2)C1 (stereo unspecified)	OXTR agonist 24 | OXTR agonist cf inactive | V1R ag counter 3x inactive
O=C(Nc1ccc(S(=O)(=O)N2CCCCC2)cc1)c1ccc(CN2CCOCC2)cc1	OXTR agonist 20 | OXTR agonist cf inactive | V1R ag counter 3x inactive
O=C(CCl)Nc1ncc(S(=O)(=O)c2ccc([N+](=O)[O-])cc2)s1	none
COc1ccc(CCNC(=O)CCCN2C(=O)C(c3ccccc3)Oc3cccnc32)cc1OC (stereo unspecified)	OXTR agonist 25.4 | OXTR agonist cf inactive | V1R ag counter 3x inactive
COc1ccc(S(=O)(=O)N2CCc3ccccc32)cc1C(=O)NC1(C)CCS(=O)(=O)C1 (stereo unspecified)	none
Cc1cccc(C)c1NC(=O)CN1C(=O)NC(C)(C2CC2)C1=O (stereo unspecified)	none
CCS(=O)(=O)Nc1cccc(-c2ccc3nnc(-c4cccnc4)n3n2)c1	OX1R antag-1 35
Cc1csc(NC(=O)C2CCCCC2C(=O)O)n1 (stereo unspecified)	none
Cc1ccc(S(=O)(=O)c2nnn3c2nc(NC2CCN(Cc4ccccc4)CC2)c2ccccc23)cc1C	OXTR agonist 20.3 | OXTR agonist cf inactive | V1R ag counter 3x inactive
Cc1ccc(Oc2ccc(NC(=O)Cn3ccsc3=N)cc2)cc1	OXTR agonist 23 | OXTR agonist cf inactive | V1R ag counter 3x inactive
COc1ccc(S(=O)(=O)N2CCCCCC2)cc1NC(=O)CN(C)Cc1ccc2c(c1)OCO2	none
CCC(=O)NCCc1nc2cc(NC(=O)c3ccc(F)cc3)ccc2n1C	none
Cc1cc(C)c(OCC(=O)Nc2cccc(NC(=O)c3ccco3)c2)c(Br)c1	CHO parental Ca 32, OX1R antag-1 64
CSC1=NSC2=NC(=O)/C(=C\c3coc4ccccc4c3=O)C(=N)N12	OXTR agonist 25.7 | OXTR agonist cf 328.9 | V1R ag counter 3x 488.3
Cc1cc(C(c2ccc(O)cc2)c2cc(C)c(O)cc2C)c(C)cc1O	OXTR agonist 41 | OXTR agonist cf 40 | V1R ag counter 3x 26
C=CCC[C@H](Cc1ccc(F)cc1)C(=O)OC[C@@H](Cc1c[nH]c2ccccc12)NC(=O)[C@H](CC=C)CC(=O)N(CCO)Cc1ccccc1	none
Nc1nc(N)nc(-c2cc([N+](=O)[O-])ccc2O)n1	none
CCC(C)(C)NC(=O)c1ccc(Sc2nncn2C)c([N+](=O)[O-])c1	none
C/C(=N/O)c1cc(C(C)(C)C)c(O)c(C(C)(C)C)c1	OXTR agonist 20.6 | OXTR agonist cf inactive | V1R ag counter 3x inactive
CC1=C/C(=N\OS(=O)(=O)c2ccccc2)C(C)=CC1=O	OXTR agonist 20, CHO parental Ca 82, OX1R antag-1 102, OX1R antag-2 93 | OXTR agonist cf inactive | V1R ag counter 3x inactive
